# PTPN22 inh 2 – PTPN22 phosphatase inhibitors, primary screen, biochemical, DiFMUP fluorescence, 2 µM | Tyrosine-protein phosphatase non-receptor type 22 (Homo sapiens), Q9Y2R2 | recombinant LYP catalytic domain | inhibition, % at 2 µM | 96,000 compounds, 0.21% hits | AID 640, 2007;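 active means inhibition at 2 µM at or above a set limit, the screen mean plus 3 SD, cut at about 24% in these data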;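 further: 0% = DMSO with enzyme and 100% = enzyme fully blocked by orthovanadate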
# PLK1 kinase inh – human PLK1 kinase inhibitors, primary screen, biochemical, TR-FRET; Serine/threonine-protein kinase PLK1 (Homo sapiens), P53350; recombinant PLK1 kinase, TR-FRET peptide phosphorylation; inhibition, % at 10 µM; 97,000 compounds, 0.53% hits; AID 619, 2007;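 active means inhibition of 50% or more in the single-concentration screen; inactive means inhibition below 50%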;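 further: 0% = DMSO max control and 100% = H-89 dihydrochloride min control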
# Target sequence (P53350 whole entry, looked up): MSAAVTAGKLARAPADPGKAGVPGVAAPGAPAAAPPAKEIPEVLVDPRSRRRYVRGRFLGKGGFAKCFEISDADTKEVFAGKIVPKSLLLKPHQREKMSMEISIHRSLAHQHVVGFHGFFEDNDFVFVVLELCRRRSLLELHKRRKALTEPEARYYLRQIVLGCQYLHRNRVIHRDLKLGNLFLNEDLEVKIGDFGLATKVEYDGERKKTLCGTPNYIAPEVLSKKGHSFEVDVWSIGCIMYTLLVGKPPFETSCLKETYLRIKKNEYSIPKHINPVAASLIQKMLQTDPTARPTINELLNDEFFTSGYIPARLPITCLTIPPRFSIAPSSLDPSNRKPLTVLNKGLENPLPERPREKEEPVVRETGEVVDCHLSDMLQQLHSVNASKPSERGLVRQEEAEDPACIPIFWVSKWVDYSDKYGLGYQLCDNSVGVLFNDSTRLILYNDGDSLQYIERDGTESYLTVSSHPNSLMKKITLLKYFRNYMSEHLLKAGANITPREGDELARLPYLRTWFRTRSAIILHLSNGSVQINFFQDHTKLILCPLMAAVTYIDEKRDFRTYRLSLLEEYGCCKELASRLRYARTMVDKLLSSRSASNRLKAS
# EphB4 ephrin blk – EphB4-ephrin-B2 interaction antagonists, primary screen, biochemical, TNYL-RAW peptide probe, fluorescence polarization; Ephrin type-B receptor 4 (Homo sapiens), P54760; EphB4 LBD / TNYL-RAW-Alexa532 peptide; inhibition, % at 7 µM; 97,000 compounds, 0.15% hits; AID 720, 2007;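 active means inhibition above the screen-wide mean inhibition plus 3 SD, cut at about 15% in these data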;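 further: 0% = DMSO wells and 100% = excess unlabeled TNYL-RAW peptide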
# PTPN22 act – LYP phosphatase activators, primary screen, biochemical, DiFMUP fluorescence, 2 µM. recombinant LYP; 0 = plate median, 100 = signal doubled. activation, % at 2 µM. 96,000 compounds, 0.11% hits;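 active means activation at 2 µM above a set limit, the mean plus 5 SD, cut at about 37% in these data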
# HIV Rev-RRE inh – HIV-1 Rev-RRE binding inhibitors, primary screen, biochemical, FRET, protein-RNA interaction; Rev peptide-RRE RNA binding; inhibition, % at 8 µM; 97,000 compounds, 0.79% hits; AID 704, 2007;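 active means inhibition above the screen-wide mean plus 3 SD, cut at about 35% in these data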;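 further: 0% = median DMSO wells and 100% = median Neomycin B control wells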
# Target sequence (P05866 whole entry, looked up): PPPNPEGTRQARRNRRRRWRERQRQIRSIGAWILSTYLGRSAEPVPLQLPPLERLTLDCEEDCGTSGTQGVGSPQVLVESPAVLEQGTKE
#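 Test system: labelled RRE RNA duplex and labelled Rev peptide. Times: 5 min compound–RNA preincubation, then 15 min with peptide, 25 °C. Doses: single-dose 8 µM. Measured by: FRET, excitation 480 nm, emission 540 nm donor and 671 nm acceptor. Measure: % inhibition of FRET ratio versus controls.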
# PLK1 PBD inh – Plk1 polo box domain binding inhibitors, primary screen, biochemical, fluorescence polarization; Serine/threonine-protein kinase PLK1 (Homo sapiens), P53350; inhibition, %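 (tested at about 20 µM)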; Plk1 PBD phosphopeptide binding; AID 693, 2007; 97,000 compounds, 0.13% hits; in the data active means inhibition above about 34%, passing the limit was not always enough
# The depositor's hits bear a star; . = not tested or not shown; [ ] = dose if it differs, or a comment. In the library only some 1.8% were active in any assay of this set; here they are far more common.
SMILES,PTPN22 inh 2,PLK1 kinase inh,EphB4 ephrin blk,PTPN22 act,HIV Rev-RRE inh,PLK1 PBD inh
Cc1cc(-c2nnc3n2CCCCC3)c(C)n1-c1ccccc1,-4.7,-1.1,4.0,4.0,2.4,-10.1
Cc1cc(C(=O)O)c(CSCc2cc(C(=O)O)oc2C)o1,-3.2,0.3,-5.8,5.4,8.8,-5.6
COc1ccccc1NC(=O)COc1ccc(CO)cc1Cl,3.7,-4.9,-2.9,-4.4,16.2,-12.5
O=C(O)C1C2C=CC(C2)C1C(=O)Nc1ccc2c(c1)OCCO2 (stereo not drawn),-7.9,-6.8,2.1,6.6,5.7,6.8
O=C(c1ccc2c(c1)N(Cc1ccccc1)CCS2)N1CCCCC1,-4.4,-12.0,-4.3,4.5,2.1,15.0
Cc1onc(-c2ccccc2)c1C(=O)Nc1ccc(S(=O)(=O)NC2=NCCCCC2)cc1,2.9,10.8,20.3*,-3.5,11.4,-31.4
CN(/C(=N\S(=O)(=O)c1ccccc1)C(F)(F)F)c1ccccc1,-0.2,-7.9,7.8,4.9,36.8*,6.1
CCn1cc(C(=O)N2CCOCC2)c(=O)c2cc(S(=O)(=O)N(C)C)ccc21,.,69.2*,1.6,.,10.8,24.5
CNc1ccc(Br)cc(C(=O)/C=C/c2cccc(OC)c2OC)c1=O,8.8,5.5,2.1,-9.3,65.2*,-1.2
Cc1ccc(NC(=O)/C(C#N)=C/c2ccc(C)s2)c(C)c1,6.3,-9.1,-1.5,-5.7,36.7*,-19.7
CCCC(=O)Nc1ccc2c(c1)nc(CCNC(=O)c1ccccc1)n2C,26.7*,-6.8,0.5,-25.5,2.3,1.3
COc1cc(/C=N/n2cnnc2)ccc1OCc1ccc(C)cc1,-4.4,-4.5,0.1,5.0,9.2,-7.8
O=C(NCC(c1cccs1)N1CCOCC1)c1cc2ccccc2o1 (stereo not drawn),1.9,-13.6,-0.7,-4.4,1.1,8.5
CC1CCc2c(sc(N)c2C(=O)OC(C)C)C1 (stereo not drawn),2.8,-0.2,2.5,-1.9,2.3,0.6
CC1=Nc2ccccc2/C1=C\c1nc(-c2ccccc2)oc1O,3.2,-20.8,-2.4,-5.6,54.1*,-26.9
C=CCNC(=O)NC(=O)COC(=O)c1cccnc1SC,1.7,-3.5,-1.0,0.4,7.0,6.2
O=C(COc1ccc(S(=O)(=O)N2CCc3ccccc32)cc1Cl)NCc1ccccn1,-3.9,-6.9,4.2,7.9,4.9,9.8
CC1CCc2c(C(=O)Nc3nccs3)csc2C1 (stereo not drawn),65.4*,-17.1,-4.7,-63.9,2.6,-2.6
Cc1ccccc1N(CC(=O)N/N=C/c1ccc(N(C)C)cc1)C(=O)c1ccccc1,-2.4,-7.5,3.5,0.9,7.6,-14.6
CC(=O)N(CN1C(=O)c2ccccc2C1=O)c1cccc(C)c1,5.7,-10.3,1.3,-7.5,4.9,-0.8
CCOc1cc(-c2cc(-c3ccc(N)cc3)nc(N)c2C#N)ccc1O,5.8,-2.1,3.8,-5.2,8.4,33.6
CC(C)OC(=O)c1c2nc3ccccc3nc2n2c1[nH]c(=O)c1ccccc12,13.3,-19.1,0.3,-14.5,69.5*,-33.9
Cc1nn(C)c(Oc2ccccc2)c1CCNS(=O)(=O)c1ccc(Cl)cc1,.,-11.7,7.5,.,8.1,-1.5
O=C(CC1(O)C(=O)Nc2ccccc21)c1ccccc1 (stereo not drawn),.,65.0*,-1.0,.,7.3,-12.1
O=C1S/C(=C\c2ccc(N3CCOCC3)o2)C(=O)N1Cc1ccc(F)cc1,8.7,-5.9,8.1,-6.4,117.2*[fluorescence artefact?],-114.2
SMILES,PTPN22 inh 2,PLK1 kinase inh,EphB4 ephrin blk,PTPN22 act,HIV Rev-RRE inh,PLK1 PBD inh
Cc1ccccc1NC(=S)NNC(=O)c1csc2c1CCC(C)C2 (stereo not drawn),6.7,-9.6,-0.8,-3.8,-0.8,11.2
Cn1c(=O)oc2cc(S(=O)(=O)NCC3CCCO3)ccc21 (stereo not drawn),-0.3,-8.1,1.7,-0.6,53.2*,16.4
CCOC(=O)C1=C(C)OC(N)=C(C#N)C1c1c(C)nn(-c2ccc(C)cc2)c1Cl (stereo not drawn),32.8*,-8.4,-0.3,-30.3,16.7,-8.2
Cc1cccc(/C=C/C(=O)c2cc(Br)ccc(=O)c2O)c1,-4.3,-14.3,2.5,1.2,36.8*,-19.2
Nc1c(C(=O)Nc2ccccc2)sc2nc(-c3ccco3)ccc12,-5.6,-1.1,7.9,3.0,36.4*,-10.3
Cc1nnc(SCC(=O)N/N=C/c2cn(-c3ccccc3)nc2-c2ccccc2)n1-c1ccccc1,24.9*,-10.7,-0.5,-22.1,-4.2,-27.9
O=C(Nc1nnc(COc2ccc(Cl)cc2)s1)c1ccc([N+](=O)[O-])cc1,24.5*,-5.3,3.1,-22.4,5.3,5.0
CC(C)OC(=O)CN1C(=O)S/C(=C/c2ccc(N3CCCCC3)o2)C1=O,4.9,-13.7,-1.9,-6.4,136.2*[fluorescence artefact?],-326.6
CC1CN(Cc2nc3c(c(=O)[nH]c(=O)n3C)n2CC(N)=O)CC(C)O1 (stereo not drawn),-3.6,51.1*,-7.4,3.7,-1.1,7.5
COc1cc2cc3c(N)c(C(=O)Nc4sc(C)c(C)c4C#N)sc3nc2cc1OC,-10.1,-10.5,-7.4,13.4,99.5*[fluorescence artefact?],-11.0
CCOC(=O)c1sc2cccc(F)c2c1N,3.0,-19.6,-5.4,-5.8,0.5,21.5
O=C(c1ccc(COc2ccccc2Cl)o1)N1CCN(Cc2ccc3c(c2)OCO3)CC1,-3.3,-3.6,17.8*,0.8,7.2,3.8
O=C(c1ccc(Cl)cc1)c1cnc(-c2ccc(Cl)cc2)s1,41.2*,-9.3,-2.5,-40.1,1.9,28.6
CCOC(=O)c1ccc2c(c1)N(CC)/C(=C\C=C1/SC(=S)N(CC)C1=O)N2CC,0.1,-10.5,-16.4,-0.2,133.3*[fluorescence artefact?],-130.4
COC(=O)CSC1=C(C#N)C(c2ccc(C)cc2)C2=C(CCCC2=O)N1 (stereo not drawn),5.6,-9.6,16.1*,-7.3,0.4,-15.9
CCOc1cc(-c2ccc(N)c(OCC)c2)ccc1N,3.7,-7.5,1.3,-2.1,84.2*,-4.8
Cc1ccc(-n2nc3c4c(cccc4c2=O)-c2ccccc2-3)cc1,31.8*,-5.3,-5.1,-28.5,6.6,17.2
Cc1cc(C)c(S(=O)(=O)NNC(=O)C2CCN(Cc3ccccc3)CC2)c(C)c1,-0.5,-6.7,1.2,4.7,1.9,-9.1
O=C(CCNS(=O)(=O)c1cccs1)NCc1ccccc1,2.4,-8.0,3.2,0.9,8.1,18.8
CC1=Nc2ccccc2/C1=C\c1nc(-c2ccc(C(F)(F)F)cc2)oc1O,4.1,-26.8,24.8*,-2.4,125.8*[fluorescence artefact?],-45.5
O=C(Nc1nnc(CCS(=O)(=O)c2ccc(Br)cc2)s1)c1ccc([N+](=O)[O-])cc1,17.5,-1.9,3.5,-15.4,7.9,-15.9
